# ChEMBL document CHEMBL4145497, “Discovery of 2-aminothiazolyl berberine derivatives as effectively antibacterial agents toward clinically drug-resistant Gram-negative Acinetobacter baumanii” (Eur J Med Chem, 2018)
# How the values were obtained:
# [1] = tested on: Staphylococcus aureus; experiment: Antibacterial activity against Staphylococcus aureus ATCC 25923 after 18 to 24 hrs by CLSI two fold serial dilution method; assay type: functional
# [2] = tested on: Bacillus subtilis; experiment: Antibacterial activity against Bacillus subtilis ATCC 21216 after 18 to 24 hrs by CLSI two fold serial dilution method; assay type: functional
# [3] = tested on: Micrococcus luteus; experiment: Antibacterial activity against Micrococcus luteus ATCC 4698 after 18 to 24 hrs by CLSI two fold serial dilution method; assay type: functional
# [4] = tested on: Escherichia coli; experiment: Antibacterial activity against Escherichia coli DH52 after 18 to 24 hrs by CLSI two fold serial dilution method; assay type: functional
# [5] = tested on: Pseudomonas aeruginosa; experiment: Antibacterial activity against Pseudomonas aeruginosa ATCC 27853 after 18 to 24 hrs by CLSI two fold serial dilution method; assay type: functional
# [6] = tested on: Candida albicans; experiment: Antifungal activity against Candida albicans ATCC 76615 by CLSI two fold serial dilution method; assay type: functional
# [7] = tested on: Cyberlindnera jadinii; experiment: Antifungal activity against Candida utilis ATCC 9950 by CLSI two fold serial dilution method; assay type: functional; conditions: Williopsis jadinii
# [8] = tested on: Pichia norvegensis; experiment: Antifungal activity against Candida mycoderma ATCC 96918 by CLSI two fold serial dilution method; assay type: functional
# [9] = tested on: Aspergillus flavus; experiment: Antifungal activity against Aspergillus flavus ATCC 204304 by CLSI two fold serial dilution method; assay type: functional
# [10] = tested on: Saccharomyces cerevisiae; experiment: Antifungal activity against Saccharomyces cerevisiae ATCC 9763 by CLSI two fold serial dilution method; assay type: functional
# [11] = tested on: Candida parapsilosis; experiment: Antifungal activity against Candida parapsilosis ATCC 22019 by CLSI two fold serial dilution method; assay type: functional; conditions: Lodderomyces parapsilosis
# [12] = Aqueous solubility of the compound in phosphate buffer at pH 7.4 after 3 hrs by UV detection assay; assay type: physicochemical
# How it was run: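 Water solubility measured at physiological pH, with berberine as the control.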
# [13] = tested on: Staphylococcus aureus; experiment: Antibacterial activity against methicillin-resistant Staphylococcus aureus N315 after 18 to 24 hrs by CLSI two fold serial dilution method; assay type: functional
# [14] = tested on: Enterococcus faecalis; experiment: Antibacterial activity against drug-resistant Enterococcus faecalis after 18 to 24 hrs by CLSI two fold serial dilution method; assay type: functional
# [15] = tested on: Escherichia coli; experiment: Antibacterial activity against drug-resistant Escherichia coli after 18 to 24 hrs by CLSI two fold serial dilution method; assay type: functional
# [16] = tested on: Pseudomonas aeruginosa; experiment: Antibacterial activity against drug-resistant Pseudomonas aeruginosa after 18 to 24 hrs by CLSI two fold serial dilution method; assay type: functional
# [17] = tested on: Klebsiella pneumoniae; experiment: Antibacterial activity against drug-resistant Klebsiella pneumoniae after 18 to 24 hrs by CLSI two fold serial dilution method; assay type: functional
# [18] = tested on: Acinetobacter baumannii; experiment: Antibacterial activity against drug-resistant Acinetobacter baumannii after 18 to 24 hrs by CLSI two fold serial dilution method; assay type: functional
# [19] = tested on: Candida albicans; experiment: Antifungal activity against drug-resistant Candida albicans by CLSI two fold serial dilution method; assay type: functional
# [20] = tested on: Candida tropicalis; experiment: Antifungal activity against drug-resistant Candida tropicalis by CLSI two fold serial dilution method; assay type: functional
# [21] = tested on: Aspergillus fumigatus; experiment: Antifungal activity against drug-resistant Aspergillus fumigatus by CLSI two fold serial dilution method; assay type: functional
SMILES,MIC [1] [µM],MIC [2] [µM],MIC [3] [µM],MIC [4] [µM],MIC [5] [µM],MIC [6] [µM],MIC [7] [µM],MIC [8] [µM],MIC [9] [µM],MIC [10] [µM],MIC [11] [µM],MIC [13] [µM],MIC [14] [µM],MIC [15] [µM],MIC [16] [µM],MIC [17] [µM],MIC [18] [µM],MIC [19] [µM],MIC [20] [µM],MIC [21] [µM],other results
COc1cc(/C=N/Nc2nccs2)c2c(c1OCc1ccccc1F)CN1CCc3cc4c(cc3C1C2)OCO4 (stereo not drawn),60,460,230,230,460,230,460,460,920,920,230,,,,,,,,,,solubility at 3 h [12]: 374 to 3190 µg/mL
COc1cc(/C=N/NC(N)=S)c2c(c1OCc1cccc(Cl)c1)CN1CCc3cc4c(cc3C1C2)OCO4 (stereo not drawn),60,120,470,230,230,230,470,120,230,230,120,120,230,470,470,120,120,470,230,120,
COc1cc(/C=N/Nc2nccs2)c2c(c1OCc1ccc(Cl)cc1)CN1CCc3cc4c(cc3C1C2)OCO4 (stereo not drawn),450,450,220,110,220,450,220,450,890,890,60,,,,,,,,,,solubility at 3 h [12]: 374 to 3190 µg/mL
COc1cc(/C=N/NC(N)=S)c2c(c1OCc1ccc([N+](=O)[O-])cc1)CN1CCc3cc4c(cc3C1C2)OCO4 (stereo not drawn),230,460,110,110,230,230,460,230,460,460,110,230,230,110,230,460,460,230,460,460,
COc1cc(/C=N/NC(N)=S)c2c(c1OCc1ccccc1F)CN1CCc3cc4c(cc3C1C2)OCO4 (stereo not drawn),30,240,240,240,480,480,480,240,480,960,240,30,240,240,480,480,4,480,120,4,
COc1cc(/C=N/Nc2nccs2)c2c(c1OCc1ccc([N+](=O)[O-])cc1)CN1CCc3cc4c(cc3C1C2)OCO4 (stereo not drawn),110,110,220,440,50,220,440,220,870,440,7,,,,,,,,,,solubility at 3 h [12]: 374 to 3190 µg/mL
C=CCOc1c(OC)cc(/C=N/NC(N)=S)c2c1CN1CCc3cc4c(cc3C1C2)OCO4 (stereo not drawn),70,270,270,140,140,140,270,270,270,550,30,70,140,140,140,550,70,140,70,70,
CCCCCCCCCCOc1c(OC)cc(/C=N/Nc2nccs2)c2c1CN1CCc3cc4c(cc3C1C2)OCO4 (stereo not drawn),110,220,220,220,220,220,220,430,430,430,220,,,,,,,,,,solubility at 3 h [12]: 61 µg/mL
COc1cc(/C=N/NC(N)=S)c2c(c1OCc1ccc(F)cc1)CN1CCc3cc4c(cc3C1C2)OCO4 (stereo not drawn),120,480,480,240,240,120,480,240,480,240,60,120,120,240,240,480,8,120,120,120,
COc1cc(/C=N/NC(N)=S)c2c(c1OCc1ccccc1Cl)CN1CCc3cc4c(cc3C1C2)OCO4 (stereo not drawn),120,230,230,230,470,230,230,230,470,930,230,120,230,230,470,230,4,230,470,4,
